Reference: ChEMBL document CHEMBL5055621, “Synthesis and Characterization of the Novel Rodent-Active and CNS-Penetrant P2X7 Receptor Antagonist Lu AF27139” (J Med Chem, 2021)
In brackets after ≈: the same amount, converted by molar mass.

Key:
Rattus norvegicus = test: Reduction in LPS/BzATP-induced IL-1beta release in icv dosed Sprague-Dawley rat frontal cortex assessed as minimal effective dose pretreated 1 hr before BzATP stimulus; format: functional; details: read-out: MED
How it was run: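 Rats and mice with frontal cortex microdialysis probes and a lateral ventricle cannula received icv LPS (rat 3 μg/5 μL; mouse 0.1 μg/3 μL), and 1 h later oral compound in 20% HP-β-cyclodextrin. BzATP icv (rat 50 μg; mouse 5 μg) followed 1 h later.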

hERG (KCNH2) = hERG (KCNH2) (Homo sapiens, UniProt Q12809); test: Inhibition of human ERG at 30 uM
How it was run: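 hERG channel inhibition was measured at 30 μM.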

[1] = Tmax in rat at 2 mg/kg, po; format: ADME, organism-based; details: in vivo
How it was run: (§1)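 Rats received 1 mg/kg iv or 2 mg/kg po. The plasma concentration–time profile was analysed by a noncompartmental model to give half-life, Cmax, Tmax and absolute oral bioavailability.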

[2] = Cmax in male rat at 150 mg/kg, po after 7 days; format: ADME, organism-based; design: dose 150 mg/kg, time 7 day, route po; details: in vivo
[3] = Free plasma concentration in rat at 1 mg/kg, po after 2 hrs by ex vivo equilibrium dialysis; format: ADME, organism-based
How it was run: (§2)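 Male Sprague–Dawley rats were dosed orally at 1–100 mg/kg, and total plasma concentration was measured at 1 and 2 h. This was multiplied by fraction unbound from ex vivo equilibrium dialysis; mean ± SEM, n = 3 animals.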

[4] = Thermodynamic solubility of the compound by shake flask HPLC method; format: physicochemical; details: read-out: Therm_solubility
How it was run: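 Thermodynamic solubility was measured by shake flask with HPLC quantification.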

[5] = Absolute oral bioavailability in rat at 2 mg/kg; format: ADME, organism-based; details: in vivo; how it was run: as §1
P2X purinoceptor 7 = target: T1, P2X purinoceptor 7 (Rattus norvegicus, UniProt Q64663); test: Antagonist activity at rat P2X7 receptor expressed in HEK293 cells assessed as inhibition of BzATP-induced calcium-flux measured after 60 mins by FLIPR analysis; format: cell-based
T1 sequence (Q64663 whole entry): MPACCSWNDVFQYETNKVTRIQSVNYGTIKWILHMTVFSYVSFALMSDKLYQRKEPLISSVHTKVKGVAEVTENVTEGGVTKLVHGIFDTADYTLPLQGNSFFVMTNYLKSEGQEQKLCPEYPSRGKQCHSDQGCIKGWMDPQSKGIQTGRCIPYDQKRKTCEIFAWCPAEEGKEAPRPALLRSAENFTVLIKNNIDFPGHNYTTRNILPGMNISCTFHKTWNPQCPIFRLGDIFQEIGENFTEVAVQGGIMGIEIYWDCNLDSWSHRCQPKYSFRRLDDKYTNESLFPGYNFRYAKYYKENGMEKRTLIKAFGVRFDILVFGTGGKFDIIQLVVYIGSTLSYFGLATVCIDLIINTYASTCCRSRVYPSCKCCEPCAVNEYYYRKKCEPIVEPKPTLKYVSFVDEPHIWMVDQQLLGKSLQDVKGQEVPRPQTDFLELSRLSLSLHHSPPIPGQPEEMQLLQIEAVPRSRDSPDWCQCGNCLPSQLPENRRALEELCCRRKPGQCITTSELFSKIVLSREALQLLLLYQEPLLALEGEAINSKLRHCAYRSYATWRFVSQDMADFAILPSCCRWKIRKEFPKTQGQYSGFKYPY
How it was run: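 Stable rat or mouse P2X7 HEK293 cells in HBSS/20 mM HEPES/2.5 mM probenecid/0.05% BSA, pH 7.4, were loaded with Fluo-4 NW (37 °C 30 min, RT 30 min). After 30 min at RT, calcium fluorescence was read by FLIPR; n ≥ 3.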

Cytochrome P450 2C19 = Cytochrome P450 2C19 (Homo sapiens, UniProt P33261); test: Time dependent inhibition of CYP2C19 (unknown origin) upto 25 uM; format: ADME
Cytochrome P450 2C9 = Cytochrome P450 2C9 (Homo sapiens, UniProt P11712); test: Time dependent inhibition of CYP2C9 (unknown origin) upto 25 uM; format: ADME
Cytochrome P450 2B6 = target: T2, Cytochrome P450 2B6 (Homo sapiens, UniProt P20813); test: Inhibition of CYP2B6 (unknown origin) upto 25 uM; format: ADME
T2 sequence (P20813 whole entry): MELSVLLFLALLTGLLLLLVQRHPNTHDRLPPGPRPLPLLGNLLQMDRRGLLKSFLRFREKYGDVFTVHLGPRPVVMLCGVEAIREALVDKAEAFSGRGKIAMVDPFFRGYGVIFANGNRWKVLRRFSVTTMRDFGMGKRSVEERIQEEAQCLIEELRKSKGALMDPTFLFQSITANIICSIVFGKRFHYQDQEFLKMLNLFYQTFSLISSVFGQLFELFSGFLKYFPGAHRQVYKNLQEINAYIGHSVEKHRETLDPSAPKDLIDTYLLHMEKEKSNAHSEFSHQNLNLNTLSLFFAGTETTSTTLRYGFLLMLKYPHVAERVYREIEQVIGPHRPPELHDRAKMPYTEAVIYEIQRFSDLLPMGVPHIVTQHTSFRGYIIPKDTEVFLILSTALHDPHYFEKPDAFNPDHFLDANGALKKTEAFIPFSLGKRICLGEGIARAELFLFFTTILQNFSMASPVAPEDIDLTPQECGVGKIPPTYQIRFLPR

[6] = target: Sodium channel protein type 5 subunit alpha (Homo sapiens, UniProt Q14524); test: Inhibition of human Nav1.5 at 10 uM
How it was run: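 Human Nav1.5, Cav1.2 and KCNQ1/minK channels were tested at 10 μM.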

Cytochrome P450 3A4 [7] = target: T3, Cytochrome P450 3A4 (Homo sapiens, UniProt P08684); test: Time dependent inhibition of CYP3A4 (unknown origin) upto 25 uM; format: ADME
[8] = Half life in rat at 1 mg/kg, iv and 2 mg/kg, po; format: ADME, organism-based; details: in vivo; how it was run: as §1
[9] = Metabolic stability in rat hepatocytes assessed as intrinsic clearance at 1 uM measured after 2 hrs; format: ADME, cell-based, Hepatocyte; details: read-out: CLH (converted)
[10] = AUC (0 to 8 hr) in male rat at 3 mg/kg, po after 7 days; format: ADME, organism-based; design: dose 3 mg/kg, time 7 day, route po; details: in vivo
How it was run: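 Oral dosing in male Sprague-Dawley rats (150−200 g, 7-day acclimation, standard housing) in a 7-day exploratory toxicology study.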

Cytochrome P450 3A4 [11] = target: T3, Cytochrome P450 3A4; test: Inhibition of CYP3A4 (unknown origin) upto 25 uM; format: ADME
[12] = Metabolic stability in human hepatocytes assessed as intrinsic clearance at 1 uM measured after 2 hrs; format: ADME, cell-based, Hepatocyte; details: read-out: CLH (converted)
[13] = Free plasma concentration in rat at 30 mg/kg, po after 2 hrs by ex vivo equilibrium dialysis; format: ADME, organism-based; how it was run: as §2

T3 sequence (P08684 whole entry): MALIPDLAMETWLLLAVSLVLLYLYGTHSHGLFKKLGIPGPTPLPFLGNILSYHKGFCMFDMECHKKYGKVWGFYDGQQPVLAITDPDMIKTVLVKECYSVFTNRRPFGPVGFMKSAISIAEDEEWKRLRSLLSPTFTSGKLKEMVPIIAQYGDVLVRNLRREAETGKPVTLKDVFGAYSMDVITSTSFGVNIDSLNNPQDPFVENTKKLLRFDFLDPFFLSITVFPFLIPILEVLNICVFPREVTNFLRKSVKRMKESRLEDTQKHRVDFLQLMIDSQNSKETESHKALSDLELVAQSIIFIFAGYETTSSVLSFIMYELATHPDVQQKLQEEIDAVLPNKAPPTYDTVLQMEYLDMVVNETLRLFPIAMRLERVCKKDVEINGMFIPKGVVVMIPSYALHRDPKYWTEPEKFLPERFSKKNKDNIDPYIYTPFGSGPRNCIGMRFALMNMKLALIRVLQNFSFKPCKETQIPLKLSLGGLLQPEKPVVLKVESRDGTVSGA
hERG (KCNH2), sequence (Q12809 whole entry): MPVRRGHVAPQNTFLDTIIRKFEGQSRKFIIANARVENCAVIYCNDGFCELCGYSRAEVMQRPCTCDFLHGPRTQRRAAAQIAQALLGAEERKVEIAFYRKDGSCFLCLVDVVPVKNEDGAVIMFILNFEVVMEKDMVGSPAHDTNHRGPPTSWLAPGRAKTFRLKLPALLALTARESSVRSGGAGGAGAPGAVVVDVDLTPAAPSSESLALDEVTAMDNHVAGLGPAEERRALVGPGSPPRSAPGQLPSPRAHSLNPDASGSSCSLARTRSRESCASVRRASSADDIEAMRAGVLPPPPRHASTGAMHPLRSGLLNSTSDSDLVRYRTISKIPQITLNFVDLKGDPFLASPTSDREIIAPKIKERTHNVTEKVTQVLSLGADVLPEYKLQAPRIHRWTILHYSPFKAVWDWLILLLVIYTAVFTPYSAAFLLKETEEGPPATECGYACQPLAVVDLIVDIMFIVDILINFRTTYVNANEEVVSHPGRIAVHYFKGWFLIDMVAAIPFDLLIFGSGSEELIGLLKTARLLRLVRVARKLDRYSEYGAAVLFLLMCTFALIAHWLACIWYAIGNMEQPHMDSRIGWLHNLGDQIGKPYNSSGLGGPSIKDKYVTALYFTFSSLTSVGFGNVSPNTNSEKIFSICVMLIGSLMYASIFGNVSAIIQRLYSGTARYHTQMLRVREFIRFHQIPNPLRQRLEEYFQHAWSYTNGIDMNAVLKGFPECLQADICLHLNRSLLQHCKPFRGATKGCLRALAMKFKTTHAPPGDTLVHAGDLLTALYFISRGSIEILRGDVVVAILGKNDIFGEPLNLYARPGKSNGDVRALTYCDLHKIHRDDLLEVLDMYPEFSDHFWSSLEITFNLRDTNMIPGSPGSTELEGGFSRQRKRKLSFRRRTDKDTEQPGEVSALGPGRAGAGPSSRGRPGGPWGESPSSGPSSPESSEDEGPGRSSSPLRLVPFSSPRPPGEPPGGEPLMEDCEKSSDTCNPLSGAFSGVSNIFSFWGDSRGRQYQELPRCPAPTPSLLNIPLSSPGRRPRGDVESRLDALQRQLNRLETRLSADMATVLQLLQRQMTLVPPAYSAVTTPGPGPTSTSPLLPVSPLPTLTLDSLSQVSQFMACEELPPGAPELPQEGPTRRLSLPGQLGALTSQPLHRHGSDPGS
Cytochrome P450 2C19, sequence (P33261 whole entry): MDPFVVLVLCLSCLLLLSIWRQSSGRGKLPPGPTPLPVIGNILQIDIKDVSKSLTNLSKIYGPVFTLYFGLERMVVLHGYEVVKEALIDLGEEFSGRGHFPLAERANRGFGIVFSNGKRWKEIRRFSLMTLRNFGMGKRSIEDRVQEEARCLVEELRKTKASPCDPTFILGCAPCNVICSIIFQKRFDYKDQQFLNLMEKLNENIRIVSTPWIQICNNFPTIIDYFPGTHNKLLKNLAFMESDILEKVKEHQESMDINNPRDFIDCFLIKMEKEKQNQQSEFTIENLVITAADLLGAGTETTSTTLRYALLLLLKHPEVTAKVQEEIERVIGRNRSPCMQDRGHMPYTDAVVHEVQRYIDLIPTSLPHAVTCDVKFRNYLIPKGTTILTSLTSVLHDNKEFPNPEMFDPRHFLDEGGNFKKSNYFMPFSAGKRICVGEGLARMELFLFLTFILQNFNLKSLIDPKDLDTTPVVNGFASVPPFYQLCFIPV
Cytochrome P450 2C9, sequence (P11712 whole entry): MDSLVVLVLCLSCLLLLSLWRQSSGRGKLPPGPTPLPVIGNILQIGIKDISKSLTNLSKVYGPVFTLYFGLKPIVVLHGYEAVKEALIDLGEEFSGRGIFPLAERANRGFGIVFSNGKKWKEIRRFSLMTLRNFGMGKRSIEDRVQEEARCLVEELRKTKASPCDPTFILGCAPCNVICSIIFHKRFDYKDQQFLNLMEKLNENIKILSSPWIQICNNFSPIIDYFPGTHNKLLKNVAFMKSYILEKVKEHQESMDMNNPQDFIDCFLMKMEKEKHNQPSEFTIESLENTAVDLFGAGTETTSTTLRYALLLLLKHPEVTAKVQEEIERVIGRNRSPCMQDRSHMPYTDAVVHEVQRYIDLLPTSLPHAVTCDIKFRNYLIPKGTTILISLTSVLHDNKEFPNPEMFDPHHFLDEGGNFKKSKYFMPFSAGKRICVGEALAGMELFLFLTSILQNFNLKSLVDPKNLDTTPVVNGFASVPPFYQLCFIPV
Sodium channel protein type 5 subunit alpha, sequence (Q14524 whole entry): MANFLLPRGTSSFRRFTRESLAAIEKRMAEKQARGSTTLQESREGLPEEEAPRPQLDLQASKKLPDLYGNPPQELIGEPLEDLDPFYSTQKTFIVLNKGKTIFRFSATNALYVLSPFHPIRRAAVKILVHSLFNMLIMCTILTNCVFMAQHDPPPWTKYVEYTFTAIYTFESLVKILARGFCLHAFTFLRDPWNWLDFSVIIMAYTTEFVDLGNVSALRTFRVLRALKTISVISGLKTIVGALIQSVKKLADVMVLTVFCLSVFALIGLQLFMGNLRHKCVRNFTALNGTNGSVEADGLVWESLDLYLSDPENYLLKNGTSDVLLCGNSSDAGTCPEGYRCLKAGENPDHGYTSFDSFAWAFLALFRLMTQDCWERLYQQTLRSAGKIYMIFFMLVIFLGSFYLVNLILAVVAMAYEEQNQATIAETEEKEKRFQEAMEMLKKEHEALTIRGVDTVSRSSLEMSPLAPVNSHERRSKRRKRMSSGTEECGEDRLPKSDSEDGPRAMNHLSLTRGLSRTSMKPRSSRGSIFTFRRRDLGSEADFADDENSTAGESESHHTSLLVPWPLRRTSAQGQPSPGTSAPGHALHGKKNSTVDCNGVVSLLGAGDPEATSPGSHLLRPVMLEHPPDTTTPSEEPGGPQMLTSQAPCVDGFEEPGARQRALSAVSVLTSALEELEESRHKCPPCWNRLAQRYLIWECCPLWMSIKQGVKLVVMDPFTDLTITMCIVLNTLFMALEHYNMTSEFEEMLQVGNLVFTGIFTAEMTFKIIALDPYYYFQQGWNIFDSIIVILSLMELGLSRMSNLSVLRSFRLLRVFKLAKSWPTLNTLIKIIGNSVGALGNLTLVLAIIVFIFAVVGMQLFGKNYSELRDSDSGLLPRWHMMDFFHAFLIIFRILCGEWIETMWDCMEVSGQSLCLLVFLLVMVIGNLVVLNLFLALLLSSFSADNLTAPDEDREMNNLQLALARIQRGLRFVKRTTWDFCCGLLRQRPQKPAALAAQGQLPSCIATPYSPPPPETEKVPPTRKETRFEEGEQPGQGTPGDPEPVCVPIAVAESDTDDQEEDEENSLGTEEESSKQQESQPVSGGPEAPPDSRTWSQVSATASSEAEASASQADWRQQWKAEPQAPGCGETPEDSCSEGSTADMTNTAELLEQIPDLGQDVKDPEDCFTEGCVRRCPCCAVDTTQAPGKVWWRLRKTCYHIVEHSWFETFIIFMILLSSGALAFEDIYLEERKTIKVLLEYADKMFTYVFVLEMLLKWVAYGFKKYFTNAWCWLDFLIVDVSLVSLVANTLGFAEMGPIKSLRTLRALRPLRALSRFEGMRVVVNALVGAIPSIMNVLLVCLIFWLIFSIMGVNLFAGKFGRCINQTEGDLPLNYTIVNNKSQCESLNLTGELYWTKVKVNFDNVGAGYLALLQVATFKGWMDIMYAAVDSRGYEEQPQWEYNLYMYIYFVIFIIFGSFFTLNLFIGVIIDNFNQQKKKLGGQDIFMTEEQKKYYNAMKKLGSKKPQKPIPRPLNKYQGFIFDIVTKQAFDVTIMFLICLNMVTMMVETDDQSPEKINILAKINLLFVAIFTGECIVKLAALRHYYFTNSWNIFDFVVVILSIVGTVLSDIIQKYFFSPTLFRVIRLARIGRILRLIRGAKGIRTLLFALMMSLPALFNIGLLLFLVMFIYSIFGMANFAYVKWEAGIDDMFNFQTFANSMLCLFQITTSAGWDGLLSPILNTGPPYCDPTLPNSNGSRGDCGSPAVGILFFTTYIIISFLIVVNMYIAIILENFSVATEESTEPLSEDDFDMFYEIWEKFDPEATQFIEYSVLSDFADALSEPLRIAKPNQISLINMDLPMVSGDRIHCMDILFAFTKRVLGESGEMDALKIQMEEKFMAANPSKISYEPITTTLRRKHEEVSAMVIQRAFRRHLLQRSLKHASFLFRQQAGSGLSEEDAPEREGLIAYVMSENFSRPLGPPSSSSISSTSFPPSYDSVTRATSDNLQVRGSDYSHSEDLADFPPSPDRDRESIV

Tmax [1]: 0.58 h | Cmax [2]: 39.6 µM | Cp(f) [3]: 0.0228 µM | solubility thermodynamic [4]: 16 µg/mL (≈ 32.1 µM) | bioavailability [5]: ≥ 100% | IC50 (P2X purinoceptor 7): 2.4 nM | TDI (Cytochrome P450 2C19): Not Active | TDI (Cytochrome P450 2C9): Not Active | inhibition (INH) (Cytochrome P450 2B6): Not Active | TDI (Cytochrome P450 3A4 [7]): Not Active | half-life [8]: 2.7 h | CLint scaled at 1 µM [9]: 80 mL/min/kg | AUC at 168 h [10]: 7.16 µM·h | inhibition (INH) (Cytochrome P450 3A4 [11]): Not Active | CLint scaled at 1 µM [12]: 14.2 mL/min/kg | Cp(f) [13]: 0.556 µM
Structure (SMILES): O=C(NC[C@H](c1ccc(Cl)cc1)N1CCOCC1)c1sc(-c2ncccn2)nc1C(F)(F)F
minimal effective dose (Rattus norvegicus): 3 mg/kg | inhibition at 30 µM (hERG (KCNH2)): 44% | inhibition (INH) [6]: Not Active
